Results on 36 sequences are retold here after the array DNA melting data of Ke et al. (doi:10.1101/2024.01.08.574731).

Data set [1] can be described thus: melting temperature; fluorescence melt of hairpins on a sequencing array, two-state fit, raised by 9.35 °C to match UV melts. The settings on record: sodium 0.088 M. Summed up: (§1)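 Folding enthalpy and melting temperature come from bootstrapped two-state fits to Cy3 fluorescence of library hairpins carrying annealed Cy3 and quencher oligos on a sequenced MiSeq flow cell. Imaging was done in 50 mM Na-HEPES pH 8.0, 25 mM NaCl, stepping by 2.5 °C up to 60 °C, and signals were normalised to pre-quench Cy3 and to control constructs. Results of four replicates were combined by inverse variance, and fitted temperatures were raised by 9.35 °C to match UV melts.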

Data set [2] can be described thus: folding enthalpy; higher = less favourable; fluorescence melt of hairpins on a sequencing array, two-state fit. The note with it: sodium 0.088 M. A digest of the protocol:
as §1

For GGCACTGGAAACAGCGCC (((.(((....))).))), in data set [1], the Tm worked out at 54 °C. In addition, the folding enthalpy in data set [2] was -46.1 kcal/mol.
On the same counts, the results for GGCACTGGAAACGGTGCC (((((.(....).))))) are 60.5 °C and -50.7 kcal/mol.
The matching figures for GGCACTGGAAACGGTGTC (.(((.(....).))).): 41.7 °C and -28.1 kcal/mol.
On the same counts, the results for GGCAGACGAAAGTCGCC (((.(((....)))))) are 65.2 °C and -23.1 kcal/mol.
In the case of GGCAGAGAAATCTGCC ((((((....)))))), the Tm in data set [1] was 63.5 °C. For the same sequence, the folding enthalpy in data set [2] is -32.8 kcal/mol.
The matching figures for GGCAGCACGAAAGTGGCC (((..(((....)))))): 51 °C and -22.3 kcal/mol.
Turning to GGCAGCGAAAGCTAGCC ((((((....))).))), the Tm in data set [1] is 62 °C. Further, the folding enthalpy in data set [2] was -32.9 kcal/mol.
On the same counts, the results for GGCAGCGAAAGCTTCGCC ((((((....)))..))) are 49.1 °C and -17.4 kcal/mol.
As for GGCAGCGCGAAAGCGGCC (((..(((....)))))), in data set [1], the Tm is 58.3 °C. Further, the folding enthalpy in data set [2] is -17.3 kcal/mol.
The matching figures for GGCAGGGCGAAAGCCGCC (((..(((....)))))): 63.3 °C and -18.4 kcal/mol.
In the case of GGCAGGGGAAACCCCGCC (((.(((....))).))), the Tm in data set [1] turned out to be 57 °C. Besides, the folding enthalpy in data set [2] was -35.7 kcal/mol.
Turning to GGCAGGGGAAACCCTACC ((.((((....)))).)), in data set [1], the Tm was 43.7 °C. In addition, the folding enthalpy in data set [2] is -26.6 kcal/mol.
Take GGCAGGGGAAACTCTGCC (((((.(....).))))): in data set [1], the Tm came out at 57 °C. For the same sequence, the folding enthalpy in data set [2] was -48.5 kcal/mol.
For the sequence GGCAGTACGAAAGTAGCC (((..(((....)))))), in data set [1], the Tm stood at 44.9 °C. Besides, the folding enthalpy in data set [2] is -21.6 kcal/mol.
On the same counts, the results for GGCAGTGGAAACACCGCC (((.(((....))).))) are 50.6 °C and -27.1 kcal/mol.
Consider GGCAGTGGAAACACTACC ((.((((....)))).)), for which the Tm in data set [1] worked out at 43.4 °C. Further, in data set [2], the folding enthalpy was -29.7 kcal/mol.
As for GGCATAGGAAACTATGTC (.(((((....))))).), in data set [1], the Tm is 45.7 °C. The folding enthalpy in data set [2] was -35 kcal/mol.
Regarding GGCATAGGAAACTGTGCC ((((.((....)).)))), in data set [1], the Tm stood at 53.7 °C. In data set [2], the folding enthalpy is -45.3 kcal/mol.
On the same counts, the results for GGCATAGGAAACTGTGTC (.((.((....)).)).) are 33.5 °C and -23.9 kcal/mol.
The matching figures for GGCATCGAAAGATAGGCC ((((((....)))..))): 46 °C and -27.2 kcal/mol.
The matching figures for GGCATCGAAAGATTCGCC ((((((....)))..))): 36.5 °C and -25.4 kcal/mol.
On to GGCATCGGAAACGGTGCC ((((.((....)).)))), for which the Tm in data set [1] was 60.5 °C. Also, in data set [2], the folding enthalpy was -29.8 kcal/mol.
As for GGCATGGAAACATGCC ((((((....)))))), the Tm in data set [1] worked out at 67.3 °C. For the same sequence, in data set [2], the folding enthalpy was -34.9 kcal/mol.
On the same counts, the results for GGCATGGCGAAAGCCGCC (((..(((....)))))) are 59.4 °C and -16 kcal/mol.
On to GGCATGGGAAACCGTGCC ((((.((....)).)))), for which the Tm in data set [1] stood at 62.7 °C. The folding enthalpy in data set [2] is -33.2 kcal/mol.
For the sequence GGCATGGGAAACCGTGTC (.((.((....)).)).), the Tm in data set [1] turned out to be 43.3 °C. Besides, the folding enthalpy in data set [2] is -33.7 kcal/mol.
In the case of GGCATGGGAAACTATGCC (((((.(....).))))), the Tm in data set [1] is 53.6 °C. Moreover, the folding enthalpy in data set [2] is -38.9 kcal/mol.
The matching figures for GGCATGTCGAAAGACGCC (((..(((....)))))): 52.1 °C and -25.2 kcal/mol.
With GGCATTCCGAAAGGAGCC (((..(((....)))))), the Tm in data set [1] came to 43.1 °C. In addition, the folding enthalpy in data set [2] is -23.4 kcal/mol.
As for GGCATTCGAAAGAAGCC (((.(((....)))))), in data set [1], the Tm amounted to 48.5 °C. Moreover, in data set [2], the folding enthalpy is -25 kcal/mol.
Regarding GGCATTGGAAACAATGTC (.(((((....))))).), in data set [1], the Tm is 48.1 °C. Also, the folding enthalpy in data set [2] is -31.9 kcal/mol.
In the case of GGCATTGGAAACAGTGCC ((((.((....)).)))), the Tm in data set [1] stood at 52.2 °C. The folding enthalpy in data set [2] was -43 kcal/mol.
Turning to GGCCAAGGAAACTTGGTC (.(((((....))))).), in data set [1], the Tm was determined as 53.3 °C. The folding enthalpy in data set [2] is -35.1 kcal/mol.
For the sequence GGCCAATCGAAAGATGCC (((..(((....)))))), the Tm in data set [1] amounted to 42.9 °C. Besides, the folding enthalpy in data set [2] is -23.9 kcal/mol.
On the same counts, the results for GGCCACCGAAAGGTGCC (((.(((....)))))) are 60.8 °C and -15.8 kcal/mol.
On the same counts, the results for GGCCACGAAAGTGGAGCC ((((((....)))..))) are 53.9 °C and -15.5 kcal/mol.
